Results: ChEMBL document CHEMBL1137344, “Flavonoid dimers as bivalent modulators for P-glycoprotein-based multidrug resistance: synthetic apigenin homodimers linked with defined-length poly(ethylene glycol) spacers increase drug retention and enhance chemosensitivity in resistant cancer cells” (J Med Chem, 2006)
Active and inactive are the calls of the source. The rule behind the calls is not given here.

Legend:
P388/ADR [1] = experiment: Reversal of DOX resistance in P388 ADR cells by MTS assay at 5 uM; format: functional, cell-based; conditions: Mus musculus
In short: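 P388/ADR cells: 3-day MTS assay of DOX dose-response with modulator at 5 µM, or 10 µM for monomers. Verapamil 5 µM and 0.05% DMSO as controls. IC50 from curves, triplicate points, mean ± SD of three independent experiments.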

MDA-MB-435 [2] = experiment: Cytotoxicity against MDA435/LCC6 cells at 5 uM; format: functional, cell-based; conditions: Homo sapiens
MDA-MB-435 [3] = experiment: Reversal of vinblastine resistance in multidrug resistant MDA435/LCC6 cells by MTS assay; format: functional, cell-based; conditions: Homo sapiens
In short: (§1)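 Resistant MDA435/LCC6 cells, 4-day MTS assay of paclitaxel or vinblastine dose-response with dimers at 5 µM or monomers at 10 µM. Verapamil 5 µM as positive control, DMSO 0.05% as solvent control. IC50 from curves, triplicate, some repeated three times and averaged.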

MDA-MB-435 [4] = experiment: Reversal of paclitaxel resistance in multidrug resistant MDA435/LCC6 cells by MTS assay; format: functional, cell-based; conditions: Homo sapiens; in short: as §1
MDA-MB-435 [5] = experiment: Reversal of vinblastine resistance in multidrug resistant MDA435/LCC6 cells by MTS assay at 10 uM; format: functional, cell-based; conditions: Homo sapiens
In short: (§2)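 MDA435/LCC6 MDR cells in DMEM with 10% FBS, 2000 cells/well, allowed to attach for 24 h. Anticancer drug was added in serial concentrations with or without modulator (dimers 5 µM, monomers 10 µM; 0.05% DMSO solvent control), then grown for 4 days at 37 °C, 5% CO2. MTS/PMS was added for 2 h and A490 read. Survival was taken relative to DMSO controls; IC60 for DOX, IC50 for the others; triplicate.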

MDA-MB-435 [6] = experiment: Cytotoxicity against MDA435/LCC6 cells at 10 uM; format: functional, cell-based; conditions: Homo sapiens
MDA-MB-435 [7] = experiment: Reversal of DOX resistance in multidrug resistant MDA435/LCC6 cells by MTS assay at 10 uM; format: functional, cell-based; conditions: Homo sapiens; in short: as §2
P388 [8] = experiment: Relative fold, IC50 in absence to presence of 1,13-bis[4'-((5,7-dihydroxy)-4H-chromen-4-on-2-yl)phenyl]-1,4,7,10,13-pentaoxatridecane in multidrug resistant P388 cells; format: functional, Mus musculus
In short: (§3)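 P388/ADR cells seeded 5000/well in RPMI 1640 with 10% FBS, given drug concentration series with or without 5 µM modulator for 3 days. MTS/PMS added for 2 h at 37 °C, absorbance at 490 nm. IC50 from dose-response curves versus 0.05% DMSO controls. RF = IC50 without modulator / IC50 with modulator.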

P388/ADR [9] = experiment: Antiproliferative activity against adriamycin resistant P388 cells in presence of 5 uM 1,13-bis[4'-((5,7-dihydroxy)-4H-chromen-4-on-2-yl)phenyl]-1,4,7,10,13-pentaoxatridecane by ELISA; format: functional, cell-based; conditions: Mus musculus; in short: as §3
MDA-MB-435 [10] = experiment: Relative fold, IC50 in absence to presence of verapamil in multidrug resistant MDA435/LCC6 cells; format: functional, Homo sapiens
In short: (§4)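 Resistant breast cells seeded 2000/well, allowed 24 h attachment, then exposed to anticancer-drug concentration series with or without 5 µM modulator for 4 days. MTS/PMS read at 490 nm after 2 h. IC50 from dose-response curves relative to 0.05% DMSO controls. RF = IC50 without modulator divided by IC50 with modulator.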

MDA-MB-435 [11] = experiment: Antiproliferative activity against MDA435/LCC6 cells by ELISA; format: functional, cell-based; conditions: Homo sapiens
P388 [12] = experiment: Antiproliferative activity against P388 cells by ELISA; format: functional, cell-based; conditions: Mus musculus
In short: (§5)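 MTS/PMS proliferation assay: cells seeded 5000/well in RPMI 1640 with 10% FBS and penicillin/streptomycin at 37 °C, 5% CO2. Drug series added and cells grown 3 days. MTS/PMS added for 2 h at 37 °C, absorbance read at 490 nm. Survival relative to DMSO (0.05%) controls; IC50 from dose-response curves, at least triplicate.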

MDA-MB-435 [13] = experiment: Antiproliferative activity against multidrug resistant MDA435/LCC6 cells in presence of 5 uM verapamil by ELISA; format: functional, cell-based; conditions: Homo sapiens; in short: as §4
MDA-MB-435 [14] = experiment: Antiproliferative activity against multidrug resistant MDA435/LCC6 cells in presence of 5 uM 1,13-bis[4'-((5,7-dihydroxy)-4H-chromen-4-on-2-yl)phenyl]-1,4,7,10,13-pentaoxatridecane by ELISA; format: functional, cell-based; conditions: Homo sapiens; in short: as §4
P388/ADR [15] = experiment: Antiproliferative activity against adriamycin resistant P388 cells by ELISA; format: functional, cell-based; conditions: Mus musculus; in short: as §5
MDA-MB-435 [16] = experiment: Antiproliferative activity against multidrug resistant MDA435/LCC6 cells by ELISA; format: functional, cell-based; conditions: Homo sapiens
In short: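 MTS/PMS proliferation assay: cells seeded 2000/well, drugs added after 24 h attachment, growth 4 days in DMEM with 10% FBS at 37 °C, 5% CO2. MTS/PMS added for 2 h, absorbance read at 490 nm. Survival is taken relative to DMSO (0.05%) controls. IC50 is read from dose-response curves, at least triplicate, repeated twice.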

MDA-MB-435 [17] = experiment: Relative fold, IC50 in absence to presence of 1,13-bis[4'-((5,7-dihydroxy)-4H-chromen-4-on-2-yl)phenyl]-1,4,7,10,13-pentaoxatridecane in multidrug resistant MDA435/LCC6 cells; format: functional, Homo sapiens; in short: as §4
MDA-MB-435 [18] = experiment: Reversal potency of vinblastine resistance in multidrug resistant MDA435/LCC6 cells by MTS assay; format: functional; conditions: Homo sapiens, in the assay text read “doxorubicin” for “vinblastine”
MDA-MB-435 [19] = experiment: Effect on P-gp-mediated drug efflux in multidrug resistant MDA435/LCC6 cells assessed as relative fold in intracellular DOX accumulation at 10 uM; format: functional, Homo sapiens
In short: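 Resistant MDA435/LCC6 cells grown to confluence, preincubated 30 min at 37 °C in fresh DMEM with modulator (0–20 µM), then DOX added (final 20 µM) for 2 h at 37 °C. Cells trypsinized, washed in cold PBS, lysed in 0.3 N HCl/50% ethanol, sonicated, centrifuged. Supernatant fluorescence read at ex 470/em 585 nm. Mean ± SD of three independent experiments.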

IC50 (P388/ADR [9]) [nM] | IC50 (MDA-MB-435 [11]) [nM] | IC50 (P388 [12]) [nM] | IC50 (MDA-MB-435 [14]) [nM] | IC50 (P388/ADR [15]) [nM] | IC50 (MDA-MB-435 [16]) [nM] | SMILES | Activity (P388/ADR [1]) | Activity (MDA-MB-435 [2]) | Ratio IC50 (P388 [8]) | Ratio IC50 (MDA-MB-435 [17]) | other results
– | – | – | – | – | – | O=c1cc(-c2ccc(OCCOCCOCCOCCOCCOCCOc3ccc(-c4cc(=O)c5c(O)cc(O)cc5o4)cc3)cc2)oc2cc(O)cc(O)c12 | inactive | inactive | – | – | –
– | – | – | – | – | – | COc1ccc(CCN(C)CCCC(C#N)(c2ccc(OC)c(OC)c2)C(C)C)cc1OC (stereo not drawn) [VERAPAMIL] | – | – | – | – | IC50 (MDA-MB-435 [3]): 0.25 nM; EC50 (MDA-MB-435 [4]): 700 nM; IC50 (MDA-MB-435 [4]): 5.2 nM
– | – | – | – | – | – | O=c1cc(-c2ccc(OCCOCCOCCOCCO)cc2)oc2cc(O)cc(O)c12 | – | – | – | – | Activity (MDA-MB-435 [5]): inactive; Activity (MDA-MB-435 [6]): inactive; Activity (MDA-MB-435 [7]): inactive; EC50 (MDA-MB-435 [4]): > 10000 nM
– | – | – | – | – | – | O=c1cc(-c2ccc(OCCOCCOCCOCCOCCOCCOCCOCCOc3ccc(-c4cc(=O)c5c(O)cc(O)cc5o4)cc3)cc2)oc2cc(O)cc(O)c12 | inactive | inactive | – | – | –
123 | 300 | 22 | 550 | 1740 | 4690 | COc1cccc2c1C(=O)c1c(O)c3c(c(O)c1C2=O)C[C@@](O)(C(=O)CO)C[C@@H]3O[C@H]1C[C@H](N)[C@H](O)[C@H](C)O1 [DOXORUBICIN] | – | – | 14 | 9 | Ratio IC50 (MDA-MB-435 [10]): 16; IC50 (MDA-MB-435 [13]): 300 nM
30 | 2.9 | 22 | 4.8 | 1640 | 105 | CC(=O)O[C@H]1C(=O)[C@@]2(C)[C@H]([C@H](OC(=O)c3ccccc3)[C@]3(O)C[C@H](OC(=O)[C@H](O)[C@@H](NC(=O)c4ccccc4)c4ccccc4)C(C)=C1C3(C)C)[C@]1(OC(C)=O)CO[C@@H]1C[C@@H]2O [PACLITAXEL] | – | – | 55 | 22 | Ratio IC50 (MDA-MB-435 [10]): 20; IC50 (MDA-MB-435 [13]): 5.2 nM
4.3 | 0.34 | 4.1 | 0.42 | 95 | 4.4 | CC[C@]1(O)C[C@@H]2CN(CCc3c([nH]c4ccccc34)[C@@](C(=O)OC)(c3cc4c(cc3OC)N(C)[C@H]3[C@@](O)(C(=O)OC)[C@H](OC(C)=O)[C@]5(CC)C=CCN6CC[C@]43[C@@H]65)C2)C1 [VINBLASTINE] | – | – | 22 | 10 | Ratio IC50 (MDA-MB-435 [10]): 15; IC50 (MDA-MB-435 [13]): 0.29 nM
– | – | – | – | – | – | O=c1cc(-c2ccc(OCCOCCOCCOCCOCCOCCOCCOc3ccc(-c4cc(=O)c5c(O)cc(O)cc5o4)cc3)cc2)oc2cc(O)cc(O)c12 | inactive | inactive | – | – | –
– | – | – | – | – | – | O=c1cc(-c2ccc(OCCOc3ccc(-c4cc(=O)c5c(O)cc(O)cc5o4)cc3)cc2)oc2cc(O)cc(O)c12 | inactive | inactive | – | – | –
– | – | – | – | – | – | O=c1cc(-c2ccc(OCCOCCOCCOc3ccc(-c4cc(=O)c5c(O)cc(O)cc5o4)cc3)cc2)oc2cc(O)cc(O)c12 | – | inactive | – | – | IC60 (MDA-MB-435 [18]): 1300 nM; IC50 (MDA-MB-435 [3]): 0.87 nM; Activity (MDA-MB-435 [19]): 4; IC50 (MDA-MB-435 [4]): 21.5 nM
– | – | – | – | – | – | O=c1cc(-c2ccc(OCCOCCOCCOCCOCCOc3ccc(-c4cc(=O)c5c(O)cc(O)cc5o4)cc3)cc2)oc2cc(O)cc(O)c12 | inactive | inactive | – | – | –
– | – | – | – | – | – | O=c1cc(-c2ccc(OCCOCCOc3ccc(-c4cc(=O)c5c(O)cc(O)cc5o4)cc3)cc2)oc2cc(O)cc(O)c12 | – | inactive | – | – | IC60 (MDA-MB-435 [18]): 1300 nM; IC50 (MDA-MB-435 [3]): 0.61 nM; Activity (MDA-MB-435 [19]): 4.5; IC50 (MDA-MB-435 [4]): 19.9 nM
– | – | – | – | – | – | O=c1cc(-c2ccc(OCCOCCOCCO)cc2)oc2cc(O)cc(O)c12 | – | – | – | – | Activity (MDA-MB-435 [5]): inactive; Activity (MDA-MB-435 [6]): inactive; Activity (MDA-MB-435 [7]): inactive
– | – | – | – | – | – | O=c1cc(-c2ccc(OCCOCCOCCOCCOCCOCCOCCOCCOCCOc3ccc(-c4cc(=O)c5c(O)cc(O)cc5o4)cc3)cc2)oc2cc(O)cc(O)c12 | inactive | inactive | – | – | –
4.5 | 0.29 | 2.2 | 0.63 | 299 | 26 | CC[C@]1(O)C[C@H]2CN(CCc3c([nH]c4ccccc34)[C@@](C(=O)OC)(c3cc4c(cc3OC)N(C=O)[C@H]3[C@@](O)(C(=O)OC)[C@H](OC(C)=O)[C@]5(CC)C=CCN6CC[C@]43[C@@H]65)C2)C1 [VINCRISTINE] | – | – | 66 | 41 | –

SMILES | IC50 (P388/ADR [9]) [nM] | IC50 (MDA-MB-435 [11]) [nM] | IC50 (P388 [12]) [nM] | IC50 (MDA-MB-435 [14]) [nM] | IC50 (P388/ADR [15]) [nM] | IC50 (MDA-MB-435 [16]) [nM] | Activity (P388/ADR [1]) | Activity (MDA-MB-435 [2]) | Ratio IC50 (P388 [8]) | Ratio IC50 (MDA-MB-435 [17]) | other results
O=C1c2c(O)ccc(O)c2C(=O)c2c(NCCNCCO)ccc(NCCNCCO)c21 [MITOXANTRONE] | 194 | 0.35 | 4.3 | 646 | 395 | 1440 | – | – | 2 | 2.2 | –
